For orientation: inhibition means the drop in the measured response relative to a control, in per cent. High values mean strong suppression, low ones little suppression. By IC50 is commonly meant the concentration that inhibits the measured activity by half. Low readings indicate inhibition by little substance, high ones a need for much substance.

Assay [1] deals with Mycobacterium tuberculosis. Kind of assay: Antitubercular activity against Mycobacterium tuberculosis H37Rv after 5 days at 200 uM relative to control. The format is functional. To be noted: 120 h. The procedure, abridged:
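M. tuberculosis grown in liquid culture with compound at a fixed 200 μM for 5 days. Growth inhibition expressed as percent of control.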

The target in assay [2] is T1, Tyrosine-protein phosphatase non-receptor type 1 (Homo sapiens, UniProt P18031).
T1 sequence (P18031 whole entry): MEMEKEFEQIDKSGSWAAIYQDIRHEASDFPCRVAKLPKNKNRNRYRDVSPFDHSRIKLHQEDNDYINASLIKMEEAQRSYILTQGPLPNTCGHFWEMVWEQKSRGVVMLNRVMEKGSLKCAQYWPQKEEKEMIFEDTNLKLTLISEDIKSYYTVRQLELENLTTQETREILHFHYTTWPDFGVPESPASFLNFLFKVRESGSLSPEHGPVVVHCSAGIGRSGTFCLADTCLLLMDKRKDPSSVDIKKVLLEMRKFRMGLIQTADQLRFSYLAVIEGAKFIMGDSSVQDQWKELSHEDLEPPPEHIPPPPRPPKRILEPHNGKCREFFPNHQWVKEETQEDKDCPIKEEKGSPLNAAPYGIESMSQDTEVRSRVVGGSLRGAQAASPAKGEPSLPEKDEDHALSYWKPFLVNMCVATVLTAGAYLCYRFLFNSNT
In words: Inhibition of human PTPN1 expressed in Escherichia coli Rosetta 2 (DE3) using pNPP as substrate after 45 mins by spectrophotometric method.

Assay [3] addresses T2, Tyrosine-protein phosphatase non-receptor type 5 (Homo sapiens, UniProt P54829).
T2 sequence (P54829 whole entry): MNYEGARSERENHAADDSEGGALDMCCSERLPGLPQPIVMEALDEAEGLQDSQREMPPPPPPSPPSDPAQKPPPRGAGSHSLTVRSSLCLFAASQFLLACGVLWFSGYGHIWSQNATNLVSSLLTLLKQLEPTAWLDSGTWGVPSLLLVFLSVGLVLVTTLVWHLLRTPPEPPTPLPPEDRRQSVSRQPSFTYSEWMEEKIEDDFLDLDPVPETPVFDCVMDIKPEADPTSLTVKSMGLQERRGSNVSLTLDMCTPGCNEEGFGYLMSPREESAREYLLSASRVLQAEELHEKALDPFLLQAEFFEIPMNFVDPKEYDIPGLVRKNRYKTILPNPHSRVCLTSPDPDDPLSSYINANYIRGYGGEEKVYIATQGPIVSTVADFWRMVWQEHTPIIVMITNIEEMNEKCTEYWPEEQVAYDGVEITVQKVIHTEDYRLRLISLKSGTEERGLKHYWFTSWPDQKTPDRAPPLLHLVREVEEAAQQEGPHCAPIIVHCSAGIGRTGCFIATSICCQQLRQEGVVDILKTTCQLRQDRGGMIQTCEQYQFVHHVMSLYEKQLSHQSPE
In words: Inhibition of human PTPN5 expressed in Escherichia coli Rosetta 2 (DE3) using pNPP as substrate after 45 mins by spectrophotometric method.

Assay [4] has as its target T3, Phosphotyrosine protein phosphatase (Mycobacterium tuberculosis, UniProt A0A045ISB3).
T3 sequence (A0A045ISB3 whole entry): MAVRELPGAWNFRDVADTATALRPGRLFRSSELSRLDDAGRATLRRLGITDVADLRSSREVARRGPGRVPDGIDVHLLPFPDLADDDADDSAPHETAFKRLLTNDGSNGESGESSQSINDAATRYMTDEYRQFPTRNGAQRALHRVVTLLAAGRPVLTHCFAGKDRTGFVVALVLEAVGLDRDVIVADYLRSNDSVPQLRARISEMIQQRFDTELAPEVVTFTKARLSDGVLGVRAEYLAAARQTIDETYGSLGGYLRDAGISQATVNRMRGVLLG
Kind of assay: Inhibition of Mycobacterium tuberculosis His-tagged PtpB expressed in Escherichia coli Rosetta 2 (DE3) using pNPP as substrate after 30 mins by spectrophotometric method.

In assay [5] the target is T4, Tyrosine-protein phosphatase non-receptor type 2 (Homo sapiens, UniProt P17706).
T4 sequence (P17706 whole entry): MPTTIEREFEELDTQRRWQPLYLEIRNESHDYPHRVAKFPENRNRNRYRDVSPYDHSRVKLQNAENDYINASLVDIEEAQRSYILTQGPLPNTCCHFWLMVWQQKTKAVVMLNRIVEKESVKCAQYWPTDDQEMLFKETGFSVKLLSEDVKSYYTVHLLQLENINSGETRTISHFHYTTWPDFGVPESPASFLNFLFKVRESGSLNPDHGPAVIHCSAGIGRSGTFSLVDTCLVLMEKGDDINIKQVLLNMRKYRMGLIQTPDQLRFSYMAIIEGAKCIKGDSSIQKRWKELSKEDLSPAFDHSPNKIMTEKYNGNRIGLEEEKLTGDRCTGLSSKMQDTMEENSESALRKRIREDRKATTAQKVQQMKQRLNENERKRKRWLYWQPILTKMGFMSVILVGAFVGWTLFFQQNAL
In words: Inhibition of human PTPN2 expressed in Escherichia coli Rosetta 2 (DE3) using pNPP as substrate after 45 mins by spectrophotometric method.

Where only a bound is given, the exact number is not on record here.

On to `Cc1ccc(S(=O)(=O)Nc2ccc(-c3nc4cc(NS(=O)(=O)c5ccc(C)cc5)ccc4o3)cc2)cc1`, for which at 200 µM the inhibition in assay [1] was 0%. For the same compound, the half-maximal inhibitory concentration (IC50) is 14 µM in assay [2], 14 µM in assay [3], 6.9 µM in assay [4] and 18 µM in assay [5].

As for `O=C(O)c1ccc(S(=O)(=O)Nc2ccc(-c3nc4cc(NS(=O)(=O)c5ccc(C(=O)O)cc5)ccc4o3)cc2)cc1`, 200 µM produced 10% inhibition in assay [1]. Moreover, the half-inhibitory concentration (IC50) is more than 100 µM in assay [2], more than 100 µM in assay [3], 12 µM in assay [4] and more than 100 µM in assay [5].

For the compound `O=S(=O)(Nc1ccc2oc(-c3ccc(NS(=O)(=O)c4ccc(Cl)s4)cc3)nc2c1)c1cccc(C(F)(F)F)c1`, the inhibition at 200 µM in assay [1] was 0%. Moreover, the half-maximal inhibitory concentration (IC50) in assay [2] was determined as 13 µM; in assay [3], 16 µM; in assay [4], 7.1 µM; in assay [5], 20 µM.

`COc1ccc(Cl)cc1S(=O)(=O)Nc1ccc(-c2nc3cc(NS(=O)(=O)c4ccc(Cl)s4)ccc3o2)cc1`: at 200 µM the inhibition in assay [1] was 33%. The 50% inhibitory concentration (IC50) was found to be 6.4 µM in assay [2], 11 µM in assay [3], 3.4 µM in assay [4] and 16 µM in assay [5].

For the compound `O=S(=O)(Nc1ccc(-c2nc3cc(NS(=O)(=O)c4ccc(Cl)s4)ccc3o2)cc1)c1ccc(Cl)c(C(F)(F)F)c1`, the inhibition at 200 µM in assay [1] is 0%. Also, the IC50 in assay [2] was 7.6 µM; in assay [3], 12 µM; in assay [4], 2 µM; in assay [5], 13 µM.

In assay [1], `O=C(O)c1cccc(S(=O)(=O)Nc2ccc(-c3nc4cc(NS(=O)(=O)c5cccc(C(=O)O)c5)ccc4o3)cc2)c1` gave an inhibition at 200 µM of 7%. Besides, the IC50 is more than 100 µM in assay [2], more than 100 µM in assay [3], 9.9 µM in assay [4] and more than 100 µM in assay [5].

`O=c1ccc2cc(S(=O)(=O)Nc3ccc(-c4nc5cc(NS(=O)(=O)c6ccc7oc(=O)ccc7c6)ccc5o4)cc3)ccc2o1`: at 200 µM the inhibition in assay [1] was 23%. Besides, the IC50 was found to be 6.3 µM in assay [2], 17 µM in assay [3], 8.7 µM in assay [4] and 9.1 µM in assay [5].

In assay [1], `O=S(=O)(Nc1ccc2oc(-c3ccc(NS(=O)(=O)c4ccc(Cl)s4)cc3)nc2c1)c1ccc(Cl)c(C(F)(F)F)c1` came in with an inhibition at 200 µM of 0%. The IC50 in assay [2] was found to be 7.6 µM; in assay [3], 11 µM; in assay [4], 3.8 µM; in assay [5] it was 14 µM.

For `O=S(=O)(Nc1ccc(-c2nc3cc(NS(=O)(=O)c4ccc(Cl)s4)ccc3o2)cc1)c1ccc(Br)cc1`, at 200 µM the inhibition in assay [1] was 0%. In addition, the IC50 stood at 8.8 µM in assay [2], 8.8 µM in assay [3], 5.3 µM in assay [4] and 11 µM in assay [5].

Regarding `C=Cc1ccc(S(=O)(=O)Nc2ccc3oc(-c4ccc(NS(=O)(=O)c5ccc(Cl)s5)cc4)nc3c2)cc1`, testing at 200 µM in assay [1] gave an inhibition of 10%. Also, the IC50 stood at 7.2 µM in assay [2], 12 µM in assay [3], 3.9 µM in assay [4] and 12 µM in assay [5].

Regarding `O=S(=O)(Nc1ccc(-c2nc3cc(NS(=O)(=O)c4ccccc4C(F)(F)F)ccc3o2)cc1)c1ccccc1C(F)(F)F`, the inhibition at 200 µM in assay [1] worked out at 35%. Also, the half-maximal inhibitory concentration (IC50) in assay [2] was 14 µM; in assay [3], 15 µM; in assay [4], 8.1 µM; in assay [5], 22 µM.

For the compound `O=S(=O)(Nc1ccc(-c2nc3cc(NS(=O)(=O)c4ccc(Cl)s4)ccc3o2)cc1)c1cccc(C(F)(F)F)c1`, the inhibition at 200 µM in assay [1] was 36%. Further, the IC50 was determined as 12 µM in assay [2], 16 µM in assay [3], 3 µM in assay [4] and 16 µM in assay [5].

In assay [1], `Cc1ccc(S(=O)(=O)Nc2ccc(-c3nc4ccc(NS(=O)(=O)c5ccc(C)cc5)cc4[nH]3)cc2)cc1` displayed an inhibition at 200 µM of 14%. Besides, the IC50 in assay [2] came out at 15 µM; in assay [3], 13 µM; in assay [4], 23 µM; in assay [5] it was 22 µM.

As for `O=S(=O)(Nc1ccc(-c2nc3cc(NS(=O)(=O)c4ccc(Cl)s4)ccc3o2)cc1)c1ccc2ncsc2c1`, in assay [1], testing at 200 µM gave an inhibition of 33%. Moreover, the IC50 amounted to 7.9 µM in assay [2], 13 µM in assay [3], 7.1 µM in assay [4] and 11 µM in assay [5].

Consider `O=S(=O)(Nc1ccc(-c2nc3cc(NS(=O)(=O)c4cccc5nsnc45)ccc3o2)cc1)c1cccc2nsnc12`, for which, in assay [1], testing at 200 µM gave an inhibition of 0%. In addition, the concentration for half-maximal inhibition (IC50) amounted to 10 µM in assay [2], 17 µM in assay [3], 7 µM in assay [4] and 17 µM in assay [5].

Regarding `O=[N+]([O-])c1ccc(S(=O)(=O)Nc2ccc(-c3nc4cc(NS(=O)(=O)c5ccc([N+](=O)[O-])cc5)ccc4o3)cc2)cc1`, in assay [1], the inhibition at 200 µM came to 0%. Moreover, the concentration for half-maximal inhibition (IC50) stood at 27 µM in assay [2], 18 µM in assay [3], 6.2 µM in assay [4] and 28 µM in assay [5].

In turn, `O=S(=O)(Nc1ccc(-c2nc3cc(NS(=O)(=O)c4cccc(Br)c4)ccc3o2)cc1)c1cccc(Br)c1` had an inhibition at 200 µM in assay [1] of 17%. In addition, the 50% inhibitory concentration (IC50) in assay [2] was 14 µM; in assay [3] it was 11 µM; in assay [4], 0.79 µM; in assay [5] it was 11 µM.

With `O=[N+]([O-])c1cc(S(=O)(=O)Nc2ccc3oc(-c4ccc(NS(=O)(=O)c5ccc(Cl)s5)cc4)nc3c2)ccc1Cl`, 200 µM produced 1% inhibition in assay [1]. For the same compound, the IC50 turned out to be 9.4 µM in assay [2], 8.4 µM in assay [3], 4.6 µM in assay [4] and 8.9 µM in assay [5].

As for `O=c1ccc2cc(S(=O)(=O)Nc3ccc(-c4nc5cc(NS(=O)(=O)c6ccc(Cl)s6)ccc5o4)cc3)ccc2o1`, testing at 200 µM in assay [1] gave an inhibition of 0%. For the same compound, the half-maximal inhibitory concentration (IC50) in assay [2] worked out at 8.4 µM; in assay [3], 15 µM; in assay [4], 5.5 µM; in assay [5], 17 µM.

As for `O=[N+]([O-])c1cccc(S(=O)(=O)Nc2ccc(-c3nc4cc(NS(=O)(=O)c5cccc([N+](=O)[O-])c5)ccc4o3)cc2)c1`, in assay [1], the inhibition at 200 µM turned out to be 0%. Further, the concentration for half-maximal inhibition (IC50) in assay [2] was 14 µM; in assay [3], 24 µM; in assay [4] it was 9.1 µM; in assay [5], 29 µM.

For the compound `O=S(=O)(Nc1ccc(-c2nc3cc(NS(=O)(=O)c4cccc(Cl)c4)ccc3o2)cc1)c1cccc(Cl)c1`, in assay [1], the inhibition at 200 µM was 0%. Moreover, the half-inhibitory concentration (IC50) in assay [2] was found to be 16 µM; in assay [3], 13 µM; in assay [4] it was 2.3 µM; in assay [5], 17 µM.

In turn, `O=C(O)c1ccccc1S(=O)(=O)Nc1ccc(-c2nc3cc(NS(=O)(=O)c4ccccc4C(=O)O)ccc3o2)cc1` gave an inhibition at 200 µM in assay [1] of 22%. Besides, the concentration for half-maximal inhibition (IC50) in assay [2] is more than 100 µM; in assay [3], more than 100 µM; in assay [4], 4.2 µM; in assay [5], more than 100 µM.

These data come from ChEMBL document CHEMBL4387722.
